Results: ChEMBL document CHEMBL1137159, “Aminotriazine 5-HT7 antagonists” (Bioorg Med Chem Lett, 2004)

Tests used:
[1] = molecular target: T1, Adrenergic receptor alpha-1 (Homo sapiens, UniProt P35348+P25100+P35368); assay: Binding affinity against Alpha1 adrenergic receptor; assay type: protein assay
T1 sequence (P35348 whole entry): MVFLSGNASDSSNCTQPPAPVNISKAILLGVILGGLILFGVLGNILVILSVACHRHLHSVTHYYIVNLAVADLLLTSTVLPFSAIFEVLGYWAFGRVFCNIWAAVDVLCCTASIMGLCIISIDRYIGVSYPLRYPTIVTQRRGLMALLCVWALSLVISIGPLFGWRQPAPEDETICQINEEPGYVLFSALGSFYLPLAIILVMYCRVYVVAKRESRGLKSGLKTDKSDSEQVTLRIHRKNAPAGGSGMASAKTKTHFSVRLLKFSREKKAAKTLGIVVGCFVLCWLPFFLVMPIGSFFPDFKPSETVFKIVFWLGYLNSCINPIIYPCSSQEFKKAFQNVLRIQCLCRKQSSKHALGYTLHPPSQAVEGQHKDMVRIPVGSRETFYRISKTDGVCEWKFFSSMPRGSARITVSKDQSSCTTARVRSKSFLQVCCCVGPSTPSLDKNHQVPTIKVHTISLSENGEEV
T1 sequence (P25100 whole entry): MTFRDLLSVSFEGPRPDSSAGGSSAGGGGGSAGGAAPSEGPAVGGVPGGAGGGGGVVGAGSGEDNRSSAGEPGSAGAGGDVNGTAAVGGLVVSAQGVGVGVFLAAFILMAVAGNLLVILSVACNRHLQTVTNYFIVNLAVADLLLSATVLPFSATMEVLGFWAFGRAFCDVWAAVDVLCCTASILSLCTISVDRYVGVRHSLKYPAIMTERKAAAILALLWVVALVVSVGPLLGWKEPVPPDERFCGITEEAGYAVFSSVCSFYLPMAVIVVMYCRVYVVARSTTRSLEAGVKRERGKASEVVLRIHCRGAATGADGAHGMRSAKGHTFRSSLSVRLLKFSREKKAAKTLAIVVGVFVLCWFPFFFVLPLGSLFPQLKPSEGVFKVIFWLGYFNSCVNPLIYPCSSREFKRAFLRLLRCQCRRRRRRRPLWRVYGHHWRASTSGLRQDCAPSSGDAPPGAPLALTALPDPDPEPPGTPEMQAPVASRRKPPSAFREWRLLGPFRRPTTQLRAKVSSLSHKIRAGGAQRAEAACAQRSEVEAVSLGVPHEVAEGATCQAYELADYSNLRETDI
T1 sequence (P35368 whole entry): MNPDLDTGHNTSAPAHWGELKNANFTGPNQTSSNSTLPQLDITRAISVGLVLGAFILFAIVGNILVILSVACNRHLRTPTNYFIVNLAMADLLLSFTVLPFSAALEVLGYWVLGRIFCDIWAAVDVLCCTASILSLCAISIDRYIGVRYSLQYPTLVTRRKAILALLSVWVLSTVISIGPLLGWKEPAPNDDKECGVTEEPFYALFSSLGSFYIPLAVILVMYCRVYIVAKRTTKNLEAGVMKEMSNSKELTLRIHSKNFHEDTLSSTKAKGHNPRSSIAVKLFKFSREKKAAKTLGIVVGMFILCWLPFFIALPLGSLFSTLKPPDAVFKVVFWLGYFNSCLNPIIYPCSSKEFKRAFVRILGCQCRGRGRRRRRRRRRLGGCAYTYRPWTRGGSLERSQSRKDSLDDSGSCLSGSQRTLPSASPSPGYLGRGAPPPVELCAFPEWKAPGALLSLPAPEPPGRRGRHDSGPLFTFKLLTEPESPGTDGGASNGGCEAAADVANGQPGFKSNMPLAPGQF

[2] = molecular target: T2, 5-hydroxytryptamine receptor 2C (Homo sapiens, UniProt P28335); assay: Binding affinity against 5-Hydroxy tryptamine 2C receptor
T2 sequence (P28335 whole entry): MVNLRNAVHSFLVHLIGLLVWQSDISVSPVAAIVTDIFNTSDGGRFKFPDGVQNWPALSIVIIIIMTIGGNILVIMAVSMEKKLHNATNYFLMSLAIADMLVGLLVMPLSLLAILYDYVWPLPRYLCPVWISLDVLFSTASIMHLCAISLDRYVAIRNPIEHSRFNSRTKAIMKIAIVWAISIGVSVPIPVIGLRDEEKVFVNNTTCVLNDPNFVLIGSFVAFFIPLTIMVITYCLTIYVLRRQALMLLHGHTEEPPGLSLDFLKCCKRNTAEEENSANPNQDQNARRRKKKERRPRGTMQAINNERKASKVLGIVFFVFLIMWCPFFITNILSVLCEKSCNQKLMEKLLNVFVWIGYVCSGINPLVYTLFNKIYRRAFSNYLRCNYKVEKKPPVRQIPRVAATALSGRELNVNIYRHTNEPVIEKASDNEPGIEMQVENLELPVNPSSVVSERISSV

[3] = molecular target: 5-hydroxytryptamine receptor 7 (Homo sapiens, UniProt P34969); assay: Binding affinity against 5-Hydroxy tryptamine 7 receptor
Sequence of 5-hydroxytryptamine receptor 7 (P34969 whole entry): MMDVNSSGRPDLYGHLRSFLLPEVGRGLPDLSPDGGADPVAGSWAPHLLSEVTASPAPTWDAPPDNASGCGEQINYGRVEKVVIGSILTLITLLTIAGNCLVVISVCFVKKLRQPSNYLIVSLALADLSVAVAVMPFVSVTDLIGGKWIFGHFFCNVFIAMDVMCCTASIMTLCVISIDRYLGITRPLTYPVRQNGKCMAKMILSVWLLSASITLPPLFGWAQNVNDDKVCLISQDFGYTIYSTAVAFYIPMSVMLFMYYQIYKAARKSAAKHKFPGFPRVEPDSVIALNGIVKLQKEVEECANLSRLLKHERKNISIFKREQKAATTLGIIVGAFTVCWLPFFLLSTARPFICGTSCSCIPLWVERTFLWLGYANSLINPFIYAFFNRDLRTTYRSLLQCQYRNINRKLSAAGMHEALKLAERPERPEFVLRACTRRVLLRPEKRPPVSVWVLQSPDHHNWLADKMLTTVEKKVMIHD
Outline: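 Membranes from CHO cells expressing human 5-HT7, homogenized, pelleted at 18,000g, stored at -80 °C. Each well held 30 µg protein in 50 mM HEPES. Incubation was 60 min at 25 °C with 0.1-1000 nM compound and 1 nM [3H]-5-carboxamidotryptamine; nonspecific binding was defined with 10 µM serotonin. Stopped with ice-cold HEPES, GF/B filtration, scintillation counting. Ki by nonlinear regression; triplicate or more.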

[4] = molecular target: 5-hydroxytryptamine receptor 6 (Homo sapiens, UniProt P50406); assay: Binding affinity against 5-Hydroxy tryptamine 6 receptor
Sequence of 5-hydroxytryptamine receptor 6 (P50406 whole entry): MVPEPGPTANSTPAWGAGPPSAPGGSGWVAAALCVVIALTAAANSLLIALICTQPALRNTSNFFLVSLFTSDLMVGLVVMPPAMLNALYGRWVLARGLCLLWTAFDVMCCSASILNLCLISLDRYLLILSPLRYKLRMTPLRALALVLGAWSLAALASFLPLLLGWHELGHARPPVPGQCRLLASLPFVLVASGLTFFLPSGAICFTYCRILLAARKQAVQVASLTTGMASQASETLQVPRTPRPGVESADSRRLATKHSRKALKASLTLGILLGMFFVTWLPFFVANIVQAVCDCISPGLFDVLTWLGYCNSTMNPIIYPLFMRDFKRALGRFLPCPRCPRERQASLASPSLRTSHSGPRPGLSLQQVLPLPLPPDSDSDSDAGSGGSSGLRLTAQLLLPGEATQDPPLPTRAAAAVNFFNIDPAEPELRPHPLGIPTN

[5] = Oral bioavailability in rat; assay type: ADME, organism-based; conditions: in vivo

Ki [1] [nM] | Ki [2] [nM] | Ki [3] [nM] | Ki [4] [nM] | bioavailability [5] [%] | SMILES
100 | > 1000 |  | > 1000 | 57 | C[C@H](Nc1nc(N)nc(NCCOc2ccc(F)cc2)n1)c1ccc(F)cc1
 |  | 3 |  |  | C[C@H](Nc1ncnc(NCCOc2ccccc2)n1)c1ccccc1
 |  | > 1000 |  |  | C[C@@H](Nc1nc(N)nc(NCCOc2ccccc2)n1)c1ccccc1
200 | 20 | 2 | 172 | 44 | C[C@H](Nc1nc(N)nc(NCCc2ccc(F)cc2)n1)c1ccc(F)cc1
 |  | 10 |  |  | C[C@H](Nc1nc(F)nc(NCCOc2ccccc2)n1)c1ccccc1
> 1000 | 10 | 2 | 380 |  | CC(Nc1nc(N)nc(NCCc2cccs2)n1)c1ccc(F)cc1 (racemic)
 |  | > 1000 |  |  | CC(Nc1nc(N)nc(NCCc2ccncc2)n1)c1ccc(F)cc1 (racemic)

Further lines, the compound ahead of its results:

SMILES | Ki [1] [nM] | Ki [2] [nM] | Ki [3] [nM] | Ki [4] [nM] | bioavailability [5] [%]
C[C@H](Nc1nc(N)nc(NCCOc2ccccc2)n1)c1ccccc1 | 300 | > 1000 | 3 | > 1000 | 12
C[C@H](Nc1nc(N)nc(NCCc2ccccn2)n1)c1ccc(F)cc1 | > 1000 | 160 | 9 | > 1000 | 15
Cc1nc(NCCOc2ccccc2)nc(N[C@@H](C)c2ccccc2)n1 |  |  | 54 |  | 
C[C@H](Nc1nc(NCCOc2ccccc2)nc(N(C)C)n1)c1ccccc1 |  |  | 23 |  | 
CC(Nc1nc(N)nc(NCCc2ccccc2)n1)c1ccc(F)cc1 (stereo not drawn) |  |  | 8 |  | 
CC(Nc1nc(N)nc(NCCCc2ccccc2)n1)c1ccccc1 (racemic) |  |  | 60 |  | 
CC(Nc1nc(N)nc(NCCOc2ccccc2)n1)c1ccccc1 (racemic) |  |  | 8 |  | 
CC(Nc1nc(N)nc(NCCc2cccnc2)n1)c1ccc(F)cc1 (racemic) |  |  | > 41000 |  | 
